ChEMBL document CHEMBL1137739, “Synthesis of chlorovinyl sulfones as structural analogs of chalcones and their antiplasmodial activities” (Eur J Med Chem, 2009)

What was measured:
[1] = target: T1, Histidine-rich protein PFHRP-II (Plasmodium falciparum) (UniProt P05227); test: Inhibition of acetate buffer-induced hemozoin formation at 1.25 to 25 mM/well after 48 hrs; assay type: functional; set-up: scale not given: the % may be the effect or the level left
T1 sequence (whole entry): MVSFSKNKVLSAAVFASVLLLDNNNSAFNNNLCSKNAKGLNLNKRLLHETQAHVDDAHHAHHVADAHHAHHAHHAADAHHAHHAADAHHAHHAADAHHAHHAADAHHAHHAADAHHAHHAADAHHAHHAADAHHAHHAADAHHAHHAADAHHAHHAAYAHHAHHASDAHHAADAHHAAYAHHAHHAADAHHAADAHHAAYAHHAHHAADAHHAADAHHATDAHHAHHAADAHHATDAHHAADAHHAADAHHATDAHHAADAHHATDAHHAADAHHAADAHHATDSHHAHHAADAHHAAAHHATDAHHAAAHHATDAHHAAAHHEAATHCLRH
How it was run: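 Hemin chloride solution (4 mM, in DMSO) was mixed in triplicate with compounds in DMSO at final 1.25–25 per well. Controls were water or DMSO. Reaction was started with 0.2 M acetate buffer pH 4.4 and run at 37 °C for 48 h. Pellets were centrifuged, washed twice with DMSO, dissolved in 0.2 N NaOH, diluted 1:2 in 0.1 N NaOH, and absorbance read at 405 nm.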

Plasmodium falciparum [2] = test: Antimalarial activity as inhibition of chloroquine-resistant Plasmodium falciparum mediated mice (Mus musculus) hemoglobin hydrolysis at 5 mM after 18 hrs; assay type: functional; set-up: scale not given: the % may be the effect or the level left
How it was run: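 Parasite extract was incubated with native mouse haemoglobin, GSH (10 mM as added) and 0.2 M acetate buffer pH 5.4, with inhibitors added in DMSO, at 37 °C for 18 h. Reactions were stopped with reducing sample buffer and run on SDS-PAGE. Digestion was scored by densitometry of the 14 kDa globin band against a DMSO control, as intensity/mm2 ± SD.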

Plasmodium falciparum [3] = test: Antimalarial activity as parasite development after 48 hrs against chloroquine-sensitive Plasmodium falciparum W2 by FACS analysis; assay type: functional, organism-based; details: W2, 48 h, in the assay text read “chloroquine-resistant” for “chloroquine-sensitive”
How it was run: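 Sorbitol-synchronized ring-stage P. falciparum W2, started at 0.1% parasitemia, grown in RPMI-1640 with 10% human serum under 3% O2/6% CO2/91% N2. Inhibitors were added from 1000× DMSO stocks for 48 h with no medium change. Cells were fixed in 1% formaldehyde/PBS pH 7.4 for 48 h at room temperature, then stained with 1 nM YOYO in 0.1% Triton X-100/PBS. Nucleated erythrocytes were counted by flow cytometry. IC50 came from nonlinear fits of % control parasitemia against concentration, duplicate experiments.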

Plasmodium berghei [4] = test: Antimalarial activity as reduced parasitaemia at day 4 in Peter's assay against Plasmodium berghei ANKA infected in NIH mice (Mus musculus) at 20 mg/kg intraperitoneal dose 2 hrs post infection then daily over 4 days; assay type: functional; set-up: scale not given: the % may be the effect or the level left
How it was run: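 NIH mice (18–23 g) were infected i.p. with 10^6 P. berghei-infected red cells. Compound was dissolved in DMSO (0.1 M), diluted in 2% saline–Tween 20, and given at 20 mg/kg i.p. once daily for 4 days, starting 2 h after infection. Day-4 parasitemia was read from Giemsa-stained smears as % of untreated controls. Survival was also recorded. Analysis used one-way ANOVA and t-tests.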

Plasmodium berghei [5] = test: Antimalarial activity as survival in Peter's assay at day 4 against Plasmodium berghei ANKA infected in NIH mice (Mus musculus) at 20 mg/kg intraperitoneal dose 2 hrs post infection then daily over 4 days
Plasmodium berghei [6] = test: Antimalarial activity as reduced parasitaemia at day 4 in Peter's assay against Plasmodium berghei ANKA infected in NIH mice (Mus musculus) at 25 mg/kg intraperitoneal dose 2 hrs post infection then daily for 4 days; assay type: functional; set-up: scale not given: the % may be the effect or the level left
How it was run: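 Chloroquine reference arm: NIH mice (18–23 g) were infected i.p. with 10^6 P. berghei-infected red cells and given 25 mg/kg once daily for 4 days, starting 2 h post-infection. Day-4 parasitemia was counted on Giemsa-stained smears, expressed relative to untreated controls, with survival recorded.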

Plasmodium berghei [7] = test: Antimalarial activity as survival at day 4 in Peter's assay against Plasmodium berghei ANKA infected NIH mice (Mus musculus) at 25 mg/kg intraperitoneal dose 2 hrs post infection then daily for 4 days; assay type: functional
How it was run: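 NIH mice (18–23 g) were infected i.p. with 10^6 P. berghei-infected erythrocytes. Dosing started 2 h later, i.p. once daily for 4 days, with compounds at 20 mg/kg and chloroquine at 25 mg/kg, from 0.1 M DMSO stocks diluted in 2% saline–Tween 20. Day-4 parasitaemia was read from Giemsa smears as % of untreated control, and survival as % of mice. Analysis used one-way ANOVA and t-tests.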

SMILES	Activity [1] [%]	Activity (Plasmodium falciparum [2]) [%]	IC50 (Plasmodium falciparum [3]) [nM]	Activity (Plasmodium berghei [4]) [%]	Activity (Plasmodium berghei [5]) [%]	Activity (Plasmodium berghei [6]) [%]	Activity (Plasmodium berghei [7]) [days]
O=S(=O)(/C(Cl)=C/c1ccc(Cl)c(Cl)c1)c1ccccc1	< 5	95.04	59	13.4	50		
COc1cc(OC)c(OC)cc1/C=C(\Cl)S(=O)(=O)c1ccccc1	< 5	11.07	> 10000				
O=S(=O)(/C(Cl)=C/c1cc2ccccc2nc1Cl)c1ccccc1	< 5	28.49	25				
CC(=O)N[C@@H](CC(C)C)C(=O)N[C@@H](CC(C)C)C(=O)N[C@H](C=O)CCCNC(=N)N [LEUPEPTIN]		89.75					
COc1ccc(/C=C(\Cl)S(=O)(=O)c2ccccc2)cc1	< 5	<5	470				
CCN(CC)CCCC(C)Nc1ccnc2cc(Cl)ccc12 (stereo not drawn) [CHLOROQUINE]	84.2	26.92				3	30
COc1cc(OC)c(/C=C(\Cl)S(=O)(=O)c2ccccc2)c(OC)c1	< 5	<5	10000				
O=S(=O)(/C(Cl)=C/c1ccc2ccccc2c1)c1ccccc1	< 5	84.59	58	6.25	72		
O=S(=O)(/C(Cl)=C/c1ccc(Cl)cc1Cl)c1ccccc1	< 5	75.3	960				
CC(C)CC(=O)N[C@H](C(=O)N[C@H](C(=O)N[C@@H](CC(C)C)[C@@H](O)CC(=O)N[C@@H](C)C(=O)N[C@@H](CC(C)C)[C@@H](O)CC(=O)O)C(C)C)C(C)C [PEPSTATIN]		93.77					
O=S(=O)(/C(Cl)=C/c1ccc2c(c1)OCO2)c1ccccc1	< 5	37.34	53				
O=S(=O)(/C(Cl)=C/c1ccccc1Cl)c1ccccc1	< 5	65.81	> 10000				
O=S(=O)(/C(Cl)=C/c1ccc(Cl)cc1)c1ccccc1	< 5	74.92	83				
COc1cc(/C=C(\Cl)S(=O)(=O)c2ccccc2)cc(OC)c1OC	< 5	<5	10000				
N#Cc1ccc(/C=C(\Cl)S(=O)(=O)c2ccccc2)cc1	< 5	44.73	> 10000				
O=[N+]([O-])c1ccc(/C=C(\Cl)S(=O)(=O)c2ccccc2)cc1	< 5	79.19	73				
O=S(=O)(/C(Cl)=C/c1ccc(F)cc1)c1ccccc1	< 5	52.72	> 10000				
O=S(=O)(/C(Cl)=C/c1cccc2ccccc12)c1ccccc1	< 5	76.69	75				
O=S(=O)(/C(Cl)=C/c1ccccc1)c1ccccc1	< 5	59.33	> 10000				
